According to ChEMBL document CHEMBL4725483, “Simultaneous Inhibition of SIRT2 Deacetylase and Defatty-Acylase Activities via a PROTAC Strategy” (ACS Med Chem Lett, 2020):
pIC50: −log10 of the molar value. The source made the active and inactive calls. The rule behind the calls is not given here.

Experiments:
[1] = molecular target: T1, Protein cereblon/NAD-dependent protein deacetylase sirtuin-2 (Homo sapiens) (UniProt Q8IXJ6+Q96SW2); experiment: Protac activity at CRBN/SIRT2 in human MDA-MB-468 cells assessed as SIRT2 degradation after 48 hrs by immunoblot analysis; format: cell-based
Procedure, shortened: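 In MDA-MB-231 and MDA-MB-468 cells, SIRT2 was assessed by immunoblot after compound treatment.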

MDA-MB-231 = experiment: Cytotoxicity against human MDA-MB-231 cells assessed as reduction in cell viability at 1 uM after 72 hrs; format: functional, cell-based
[2] = molecular target: T1, Protein cereblon/NAD-dependent protein deacetylase sirtuin-2 (Homo sapiens); experiment: Protac activity at CRBN/SIRT2 in human MCF7 cells assessed as inhibition of SIRT2 deacetylation by measuring increase in acetylated-alpha tubulin level at 10 uM measured after 12 hrs by DAPI staining based immunofluorescence microscopic analysis; format: cell-based
Procedure, shortened: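 MCF7 cells treated for 12 h with 5 or 10 μM, DMSO as control. Acetyl-α-tubulin (K40) was imaged by immunofluorescence, and fluorescence intensity was quantified and normalized to vehicle.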

[3] = molecular target: T2, NAD-dependent protein deacetylase sirtuin-2 (Homo sapiens, UniProt Q8IXJ6); experiment: Inhibition of human SIRT2 defatty-acylation activity using peptide substrate in presence of NAD+ by HPLC analysis
T2 sequence (Q8IXJ6 whole entry): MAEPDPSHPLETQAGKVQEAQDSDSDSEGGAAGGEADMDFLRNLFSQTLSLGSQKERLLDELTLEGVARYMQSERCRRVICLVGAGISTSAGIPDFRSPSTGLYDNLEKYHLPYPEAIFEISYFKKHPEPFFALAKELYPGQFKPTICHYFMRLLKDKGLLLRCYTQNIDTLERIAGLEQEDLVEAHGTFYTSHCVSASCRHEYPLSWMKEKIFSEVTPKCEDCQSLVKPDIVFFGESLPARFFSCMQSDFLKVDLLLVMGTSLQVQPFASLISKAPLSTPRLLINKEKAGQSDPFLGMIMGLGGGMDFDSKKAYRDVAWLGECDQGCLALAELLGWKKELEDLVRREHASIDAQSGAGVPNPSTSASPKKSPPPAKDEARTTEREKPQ

[4] = molecular target: T3, NAD-dependent protein deacetylase sirtuin-1 (Homo sapiens, UniProt Q96EB6); experiment: Inhibition of human SIRT1 deacetylation activity using H3K9Ac as substrate preincubated for 15 mins in presence of NAD+ followed by substrate addition by HPLC analysis
T3 sequence (Q96EB6 whole entry): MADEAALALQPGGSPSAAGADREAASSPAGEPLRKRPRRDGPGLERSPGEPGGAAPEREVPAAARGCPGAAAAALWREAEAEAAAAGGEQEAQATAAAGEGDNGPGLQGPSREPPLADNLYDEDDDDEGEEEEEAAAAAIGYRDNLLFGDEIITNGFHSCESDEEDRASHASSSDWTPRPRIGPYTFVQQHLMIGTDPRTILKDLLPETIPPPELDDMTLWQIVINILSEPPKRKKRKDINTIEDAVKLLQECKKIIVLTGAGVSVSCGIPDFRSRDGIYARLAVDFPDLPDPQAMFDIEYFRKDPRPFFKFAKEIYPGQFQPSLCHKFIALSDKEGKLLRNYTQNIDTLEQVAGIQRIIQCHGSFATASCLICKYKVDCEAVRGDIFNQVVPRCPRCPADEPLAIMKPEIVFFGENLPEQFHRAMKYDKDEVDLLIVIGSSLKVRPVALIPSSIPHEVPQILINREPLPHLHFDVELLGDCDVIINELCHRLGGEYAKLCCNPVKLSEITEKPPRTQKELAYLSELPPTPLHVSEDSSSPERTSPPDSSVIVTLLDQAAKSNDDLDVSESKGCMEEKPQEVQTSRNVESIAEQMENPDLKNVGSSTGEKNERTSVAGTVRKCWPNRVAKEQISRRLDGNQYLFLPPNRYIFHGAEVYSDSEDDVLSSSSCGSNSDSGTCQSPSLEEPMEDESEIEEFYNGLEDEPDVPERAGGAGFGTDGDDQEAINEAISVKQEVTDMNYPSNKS
Procedure, shortened: (§1)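 In vitro sirtuin reaction mixture with compound at a range of concentrations. Compound was preincubated with NAD+ and the enzyme before the substrate peptide was added. IC50 taken from the concentration series.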

[5] = molecular target: T1, Protein cereblon/NAD-dependent protein deacetylase sirtuin-2 (Homo sapiens); experiment: Protac activity at CRBN/SIRT2 in human HEK293T cells stably expressing flag-tagged K-Ras4a-G12V assessed as inhibition of SIRT2 defatty-acylation at 1 uM incubated for 48 hrs by immunoblot analysis; format: cell-based; conditions: HEK-293T
Procedure, shortened: (§2)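 HEK 293T cells stably overexpressing Flag-tagged K-Ras4a-G12V (confirmed by pan-Ras blot) were exposed to 1 μM compound for 48 h. SIRT1, SIRT2 and SIRT3 levels were then read by immunoblot.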

[6] = molecular target: T4, Protein cereblon/NAD-dependent protein deacetylase sirtuin-1 (Homo sapiens) (UniProt Q96EB6+Q96SW2); experiment: Protac activity at CRBN/SIRT1 in human HEK293T cells stably expressing flag-tagged K-Ras4a-G12V assessed as inhibition of SIRT2 defatty-acylation at 1 uM incubated for 48 hrs by immunoblot analysis; format: cell-based; conditions: HEK-293T; procedure, shortened: as §2
[7] = molecular target: T4, Protein cereblon/NAD-dependent protein deacetylase sirtuin-1 (Homo sapiens); experiment: Protac activity at CRBN/SIRT1 in human MCF7 cells assessed as SIRT1 degradation at 5 to 10 uM after 48 hrs by immunoblot analysis; format: cell-based; conditions: dose microM 5-10, time 48.0 hrs
Procedure, shortened: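 MCF7 or BT-549 cells exposed to inhibitor at the indicated concentrations for 48 h; SIRT1, SIRT2 and SIRT3 levels read by immunoblot.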

[8] = molecular target: NAD-dependent protein deacylase sirtuin-5, mitochondrial (Homo sapiens, UniProt Q9NXA8); experiment: Inhibition of human SIRT5 deacetylation activity using H3K9Ac as substrate preincubated for 15 mins in presence of NAD+ followed by substrate addition by HPLC analysis; procedure, shortened: as §1
Chain of NAD-dependent protein deacylase sirtuin-5, mitochondrial (Q9NXA8 whole entry): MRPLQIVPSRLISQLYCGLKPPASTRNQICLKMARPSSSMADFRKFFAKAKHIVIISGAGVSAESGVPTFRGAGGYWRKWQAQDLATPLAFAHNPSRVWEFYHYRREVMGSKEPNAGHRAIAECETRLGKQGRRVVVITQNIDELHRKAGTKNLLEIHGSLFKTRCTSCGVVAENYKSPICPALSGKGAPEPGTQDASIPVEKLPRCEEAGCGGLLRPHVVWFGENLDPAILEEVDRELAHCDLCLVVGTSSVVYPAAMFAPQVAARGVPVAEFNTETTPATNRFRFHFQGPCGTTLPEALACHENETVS

T1 sequence (Q96SW2 whole entry, looked up, one chain of several): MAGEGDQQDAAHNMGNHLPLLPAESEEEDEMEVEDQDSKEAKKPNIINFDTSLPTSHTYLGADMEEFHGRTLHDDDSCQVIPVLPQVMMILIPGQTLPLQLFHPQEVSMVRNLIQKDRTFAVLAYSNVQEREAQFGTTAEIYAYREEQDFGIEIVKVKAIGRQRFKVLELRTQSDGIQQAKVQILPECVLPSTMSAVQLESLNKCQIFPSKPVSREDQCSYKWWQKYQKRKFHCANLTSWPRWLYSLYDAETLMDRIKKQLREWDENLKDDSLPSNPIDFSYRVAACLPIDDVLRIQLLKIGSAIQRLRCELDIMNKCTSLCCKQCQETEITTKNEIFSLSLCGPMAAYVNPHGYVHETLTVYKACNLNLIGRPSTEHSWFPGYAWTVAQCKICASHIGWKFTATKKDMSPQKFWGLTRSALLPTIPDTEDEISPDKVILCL
T4 sequence (Q96SW2 whole entry, looked up, one chain of several): as above

`CCCCCCCCCCCCCC(=S)NCCCC[C@H](NC(=O)CCOCCOCCOCCOCCNc1cccc2c1C(=O)N(C1CCC(=O)NC1=O)C2=O)C(=O)Nc1ccccc1` (some centres undefined) was tested, and the Activity [1] was “Active”, the Activity (MDA-MB-231) was “inactive” and the Activity [2] was “Active”. The pIC50 [3] was < 4.08, the pIC50 [4] was 4.39 and the Activity [5] was “Active”. The Activity [6] was “inactive”, the Activity [7] was “inactive” and the pIC50 [8] was < 4.08.
